According to ChEMBL document CHEMBL1221188, “Small-molecule activation of procaspase-3 to caspase-3 as a personalized anticancer strategy” (Nat Chem Biol, 2006):
Activity calls are given as the source filed them. No cut-off for these calls is given here.

Tests used:
Caspase-3 [1] = molecular target: T1, Caspase-3 (Homo sapiens, UniProt P42574); assay: Activation of N-terminal His6-tagged recombinant procaspase-3 expressed in Escherichia coli assessed as hydrolysis of acetyl-DEVD-p-nitroanilide after 2 hrs by SDS-PAGE
T1 sequence (P42574 whole entry): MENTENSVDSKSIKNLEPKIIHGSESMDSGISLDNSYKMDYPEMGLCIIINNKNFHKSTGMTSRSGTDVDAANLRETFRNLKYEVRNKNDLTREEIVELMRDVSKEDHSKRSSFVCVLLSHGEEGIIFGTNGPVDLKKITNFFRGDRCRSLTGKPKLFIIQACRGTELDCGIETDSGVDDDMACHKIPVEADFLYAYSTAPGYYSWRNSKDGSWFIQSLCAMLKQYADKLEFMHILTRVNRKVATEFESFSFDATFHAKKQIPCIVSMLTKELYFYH

Caspase-3 [2] = molecular target: Caspase-3 (Homo sapiens, UniProt P42574, D179A); assay: Activation of N-terminal His6-tagged recombinant procaspase-3 D179A mutant expressed in Escherichia coli assessed as hydrolysis of acetyl-DEVD-p-nitroanilide after 2 hrs by SDS-PAGE; details: in the assay text read “by spectrophotometry” for “by SDS-PAGE”
Outline: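 Alanine substitution in the procaspase-3 safety-catch Asp-Asp-Asp triad (Asp179, Asp180, Asp181). The wild-type or mutant proenzyme was incubated with a range of compound concentrations for 12 h at 37 °C. Ac-DEVD-pNA was then added and absorbance at 405 nm was read every 2 min for 2 h. Activity was taken from the linear-phase slope and expressed as relative increase per mutant.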

HL-60 [3] = assay: Induction of apoptosis in human HL60 cells assessed viable cells at 100 uM after 20 hrs using annexin V-propidium iodide staining by flow cytometry; type: functional
Outline: (§1)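 HL-60 cells treated 20 h at 37 °C with 100 µM drug in DMSO or DMSO alone; washed, stained with annexin V–Alexa Fluor 488 (15 min, 23 °C) plus propidium iodide; flow cytometry at 525 and 675 nm, ≥50,000 cells per experiment.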

HL-60 [4] = assay: Induction of apoptosis in human HL60 cells assessed as chromatin condensation at 100 uM after 20 hrs measured by Hoechst-33258 staining; type: functional, cell-based
Outline: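 HL-60 cells were treated 20 h with 100 µM drug in DMSO against a DMSO control. Cells were then fixed in ice-cold ethanol overnight at 4 °C and stained with Hoechst-33258 for 30 min at room temperature. Condensed chromatin was viewed microscopically at 400× magnification.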

HL-60 [5] = assay: Induction of apoptosis in human HL60 cells assessed as mitochondrial membrane depolarization at 100 uM after 12 hrs by fluorescence assay; type: functional, cell-based
Outline: (§2)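 HL-60 cells exposed to drug in DMSO or DMSO alone for various times, stained with JC-9 dye for 10 min at room temperature, then analysed by flow cytometry at 525/675 nm on 50,000 cells. Depolarization was derived from the red-channel shift.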

HL-60 [6] = assay: Induction of apoptosis in human HL60 cells assessed as increase in caspase-3 activity at 100 uM after 12 hrs; type: functional, cell-based
Outline: (§3)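 HL-60 cells were treated with a range of drug concentrations for various times, then washed. They were lysed by sonication in ice-cold caspase assay buffer and given Ac-DEVD-pNA. Absorbance at 405 nm was read every 2 min for 2 h, and the cleavage rate came from the linear slope.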

HL-60 [7] = assay: Induction of apoptosis in human HL60 cells assessed as increase in PARP1 cleavage at 10 uM after 12 hrs by fluorescence assay; type: functional, cell-based
HL-60 [8] = assay: Induction of apoptosis in human HL60 cells assessed as increase in PARP1 cleavage at 100 uM after 12 hrs by fluorescence assay; type: functional, cell-based
Outline: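 HL-60 cells given NAD+ with or without drug for various times, then lysed in PARP buffer with 25 mM H2O2 (60 min, 37 °C). Remaining NAD+ was measured fluorometrically after KOH/acetophenone (10 min, 4 °C) and formic acid (5 min, 110 °C). PARP activity is expressed relative to control wells.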

HL-60 [9] = assay: Inhibition of apoptosis in human HL60 cells at 100 uM after 24 hrs using annexin V-propidium iodide staining by flow cytometry in presence of pan-caspase inhibitor Z-VAD-FMK; type: functional, cell-based
[10] = Cytotoxicity against human colon cells after 24 hrs by MTS/PMS assay; type: cell-based; details: Colon cell
[11] = Cytotoxicity against human colon cancer cells after 24 hrs by MTS/PMS assay; type: functional, cell-based; details: Cancer cell lines
NCI-H226 [12] = assay: Induction of apoptosis in human NCI-H226 cells isolated from BALB/c mouse xenograft assessed as DNA fragmentation at 50 mg/kg, po SID for 21 days measured after 1 week post last dose by TUNEL assay; type: functional, organism-based; set-up: dose 50 mg/kg
Outline: (§4)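 Subcutaneous NCI-H226 tumors from nude mice dosed orally (50 or 100 mg/kg daily for 21 d in 24:1 vegetable oil/DMSO) were resected at end of study, sectioned and scored by TUNEL staining.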

NCI-H226 [13] = assay: Induction of apoptosis in human NCI-H226 cells isolated from BALB/c mouse xenograft assessed as DNA fragmentation at 100 mg/kg, po SID for 21 days measured after 1 week post last dose by TUNEL assay; type: functional, organism-based; set-up: dose 100 mg/kg; outline: as §4
NCI-H226 [14] = assay: Antitumor activity against human NCI-H226 cells xenografted in po dosed BALB/c mouse administered SID for 21 days assessed as retardation of tumor growth measured after 1 week post last dose; type: functional, organism-based
Outline: (§5)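 Male athymic BALB/c nude mice, 5 weeks old; 2 × 10^6 NCI-H226 cells injected subcutaneously into the flanks, eight mice per group, three tumors per mouse. Once tumors reached about 50 mm3 (~4 weeks), 0, 50 or 100 mg/kg was given by oral gavage in 24:1 vegetable oil/DMSO once daily for 21 d. Caliper volume (v = 0.5·a·b2) and body weight tracked; killed 1 week later.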

Mus musculus [15] = assay: Toxicity in BALB/c mouse xenografted with human NCI-H226 cells assessed as effect on body weight at 50 to 100 mg/kg, po SID for 21 days measured after 1 week post last dose; type: organism-based; set-up: dose 50-100 mg/kg, route oral; details: in vivo, 168 h; outline: as §5
ACHN = assay: Antitumor activity against human ACHN cells xenografted in BALB/c mouse assessed as tumor growth at 5 mg administered via pellet measured after 54 days of tumor implantation
Outline: (§6)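 Ovariectomized female athymic BALB/c nu/nu mice; ACHN cells in Matrigel injected subcutaneously into four flanks. After 4 weeks (mean tumor area 34.3 mm2), 20-mg cholesterol pellets with 0, 1 or 5 mg drug implanted subcutaneously; six mice per group. Tumor volume v = 0.5·a·b2 measured weekly. Food intake over two consecutive 24-h periods at study end (8 weeks post-implant).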

NCI-H226 [16] = assay: Antitumor activity against human NCI-H226 cells xenografted in BALB/c mouse assessed as suppression of tumor metastasis at 100 mg/kg, po administered from day 1 to 4 and day 7 to 11 measured after 28 days; type: functional, organism-based; set-up: dose 100 mg/kg
Outline: (§7)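 Male athymic nude mice received 2 × 10^6 NCI-H226 cells by tail-vein injection. Dosing was 100 mg/kg by oral gavage in 24:1 vegetable oil/DMSO once daily on days 1–4 and 7–11, against vehicle, four mice per group. Body weight was followed. At 28 d the lungs were examined, sectioned, stained and imaged for tumor burden.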

HL-60 [17] = assay: Induction of apoptosis in human HL60 cells assessed viable cells at 5 uM after 28 hrs using annexin V-propidium iodide staining by flow cytometry; type: functional
HL-60 [18] = assay: Induction of apoptosis in human HL60 cells assessed early apoptotic cells at 5 uM after 28 hrs using annexin V-propidium iodide staining by flow cytometry; type: functional
HL-60 [19] = assay: Induction of apoptosis in human HL60 cells assessed late apoptotic cells at 5 uM after 28 hrs using annexin V-propidium iodide staining by flow cytometry; type: functional
HL-60 [20] = assay: Induction of apoptosis in human HL60 cells assessed non-viable necrotic cells at 5 uM after 28 hrs using annexin V-propidium iodide staining by flow cytometry; type: functional
HL-60 [21] = assay: Induction of apoptosis in human HL60 cells assessed early apoptotic cells at 100 uM after 20 hrs using annexin V-propidium iodide staining by flow cytometry; type: functional; outline: as §1
HL-60 [22] = assay: Induction of apoptosis in human HL60 cells assessed late apoptotic cells at 100 uM after 20 hrs using annexin V-propidium iodide staining by flow cytometry; type: functional; outline: as §1
HL-60 [23] = assay: Induction of apoptosis in human HL60 cells assessed non-viable necrotic cells at 100 uM after 20 hrs using annexin V-propidium iodide staining by flow cytometry; type: functional; outline: as §1
HL-60 [24] = assay: Induction of apoptosis in human HL60 cells assessed as increase in caspase-3 activity at 100 uM up to 2 hrs; type: functional; outline: as §3
Mus musculus [25] = assay: Toxicity in BALB/c mouse xenografted with human ACHN cells assessed as effect on food intake at 5 mg administered via pellet measured after 54 days of tumor implantation; type: organism-based; details: in vivo, other, 1296 h; outline: as §6
[26] = Plasma concentration in BALB/c mouse xenografted with human ACHN cells at 5 mg administered via pellet measured after 54 days of tumor implantation; type: ADME, organism-based
Mus musculus [27] = assay: Toxicity in BALB/c mouse xenografted with human NCI-H226 cells assessed as effect on body weight at 100 mg/kg, po administered from day 1 to 4 and day 7 to 11 measured after 28 days; type: organism-based; set-up: dose 100 mg/kg, route oral; details: in vivo, 672 h; outline: as §7
NCI-H226 [28] = assay: Antitumor activity against human NCI-H226 cells isolated from BALB/c mouse xenograft assessed as decrease in metastatic tumor burden at 100 mg/kg, po administered from day 1 to 4 and day 7 to 11 measured after 28 days by imaging assay; type: functional, organism-based; set-up: dose 100 mg/kg; outline: as §7
HL-60 [29] = assay: Induction of apoptosis in human HL60 cells assessed as mitochondrial membrane depolarization at 10 uM after 12 hrs by fluorescence assay; type: functional, cell-based; outline: as §2
HL-60 [30] = assay: Induction of apoptosis in human HL60 cells assessed as increase in caspase-3 activity at 10 uM after 12 hrs; type: functional, cell-based; outline: as §3

Sequence of Caspase-3 (Homo sapiens, UniProt P42574, D179A) (P42574 176-277 D179A limits assumed, one chain of several): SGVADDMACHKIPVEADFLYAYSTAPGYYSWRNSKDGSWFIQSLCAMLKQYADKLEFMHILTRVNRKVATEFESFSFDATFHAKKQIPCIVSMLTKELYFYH

SMILES: CCOC(=O)CN1CCN(Cc2ccccc2)CC1
- EC50 (Caspase-3 [1]): > 50 µM

SMILES: NNC(=O)CN1CCN(Cc2ccccc2)CC1
- EC50 (Caspase-3 [1]): > 50 µM

SMILES: C=CCc1cccc(/C=N/NC(=O)CN2CCN(Cc3ccccc3)CC2)c1O [PAC-1]
- EC50 (Caspase-3 [2]): 131 µM
- Activity (HL-60 [3]): 9.8%
- Activity (HL-60 [4]): Active
- Activity (HL-60 [5]): inactive
- Activity (HL-60 [6]): Active
- Activity (HL-60 [7]): Active
- Activity (HL-60 [8]): Active
- Activity (HL-60 [9]): inactive
- IC50 [10]: 5.02 µM
- IC50 [11]: 0.003 µM
- Activity (NCI-H226 [12]): Active
- Activity (NCI-H226 [13]): Active
- inhibition (NCI-H226 [14]): Dose-dependent effect
- Activity (Mus musculus [15]): Non-toxic
- Activity (ACHN): Active
- inhibition (ACHN): Active
- Activity (NCI-H226 [16]): Active
- Activity (HL-60 [17]): 10.26%
- Activity (HL-60 [18]): 80.75%
- Activity (HL-60 [19]): 8.73%
- Activity (HL-60 [20]): 0.26%
- Activity (HL-60 [21]): 80.2%
- Activity (HL-60 [22]): 9.6%
- Activity (HL-60 [23]): 0.4%
- Activity (HL-60 [24]): 50%
- Activity (Mus musculus [25]): Non-toxic
- concentration at 1296 h [26]: 4.4 nM
- Activity (Mus musculus [27]): Non-toxic
- Activity (NCI-H226 [28]): Active

SMILES: c1ccc(CN2CCN(Cc3ccccc3)CC2)cc1
- EC50 (Caspase-3 [1]): > 50 µM

SMILES: COc1cc([C@@H]2c3cc4c(cc3[C@@H](O[C@@H]3O[C@@H]5CO[C@@H](C)O[C@H]5[C@H](O)[C@H]3O)[C@H]3COC(=O)[C@H]23)OCO4)cc(OC)c1O
- Activity (HL-60 [29]): Active
- Activity (HL-60 [30]): Active
- Activity (HL-60 [7]): Active
- Activity (HL-60 [8]): Active

SMILES: O=C(CN1CCN(Cc2ccccc2)CC1)N/N=C/c1ccccc1
- EC50 (Caspase-3 [1]): > 50 µM

SMILES: c1ccc(CN2CCNCC2)cc1
- EC50 (Caspase-3 [1]): > 50 µM

SMILES: C/C=N/NC(=O)CN1CCN(Cc2ccccc2)CC1
- EC50 (Caspase-3 [1]): > 50 µM

SMILES: CN1CCN(CC(=O)N/N=C/c2ccccc2O)CC1
- EC50 (Caspase-3 [1]): > 50 µM

SMILES: CCOC(=O)CN1CCNCC1 [ETHYL PIPERAZINOACETATE]
- EC50 (Caspase-3 [1]): > 50 µM
